According to publication PMC6440450 (International Journal of Nanomedicine, 2019):
Where two headings read alike, the source gives them in different places.

Columns and labels:
HEL cells = assay: Cell-cycle analysis; assay type: cell-based, human; conditions: 72 hours, decitabine solution 1,000 nM
In short: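 HEL cells (RPMI 1640, 10% FBS, 1% antibiotics, 37°C, 5% CO2) were seeded at 5×10^4/well. After 24 h, they were treated with the test compound solution (1,000 nM), prodrug-loaded lipid nanocapsules (2,500 nM), excipient-matched blank nanocapsules or medium for 72 h. Cells were ethanol-fixed (70%, cold) and stained 15 min in the dark with 40 µg/mL propidium iodide plus 100 µg/mL RNase A. Phases were fitted by the Dean Jett Fox model. n=3 plates in triplicate; Mann–Whitney versus medium.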

[1] = phosphate buffer, 37°C, after 24 hours; cited from earlier work
[2] = tested on: human erythroleukemia cell line (HEL); assay: In vitro cell proliferation; assay type: cell-based; conditions: 72 hours exposure
In short: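 HEL cells were seeded at 5×10^3/well and treated 24 h later for 72 h. Doses were 12.5–2,500 nM for the lipid prodrug (free or nanocapsule-loaded) and 5–1,000 nM for the parent nucleoside; blank nanocapsules were excipient-matched. Pellets were frozen at −80°C for ≥48 h, then read by CyQuant. Medium-only wells defined 100% viability. Three independent experiments in quadruplicate; Mann–Whitney test.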

[3] = decitabine solution, human plasma, same conditions, after 6 hours; cited from earlier work
[4] = cited from earlier work

## Nc1ncn([C@H]2C[C@H](O)[C@@H](CO)O2)c(=O)n1 [Decitabine]
HEL cells
  Cells arrested in G2/M: 17.2%
[1]
  Initial concentration recovered: < 50%
[2]
  Concentration above which cell viability decreased: above 50 nM
[3]
  Initial concentration recovered: < 40%
[4]
  Half-life in plasma: 15 to 25 min
